Target: Protein kinase C alpha type (Homo sapiens, UniProt P17252)
Test: Displacement of [3H]-PDBu from recombinant human PKCalpha at 30 uM by scintillation counter method relative to control
Method in brief: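 Competition of 2 nM [3H]PDBu by test ligand at a single fixed concentration (value in line); 50 mM Tris-HCl pH 7.4, 100 μg/mL porcine brain phosphatidylserine, 5 mg/mL bovine IgG, 0.003% Tx-100, 20 ng/tube enzyme; 0.1 mM Ca2+ for PKCα, 1 mM EGTA for PKCε. 5 min at 37 °C, PEG precipitation, bound and free counted separately; nonspecific with 10 μM cold PDBu; triplicates.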

Work on `Cc1ccc(-c2cn(CC3(CO)C/C(=C\CC(CC(C)C)CC(C)C)C(=O)O3)nn2)cc1` (stereo unspecified) yielded an Inhibition of 21%.

Source: BindingDB's records for doi:10.1021/acs.jmedchem.1c00739 (2021)
